# Measured values as given in ChEMBL document CHEMBL4680190, “Imidazo[2,1-b] [1,3,4]thiadiazoles with antiproliferative activity against primary and gemcitabine-resistant pancreatic cancer cells” (Eur J Med Chem, 2020).
# Active and inactive are the calls of the source. The calls are words filed in the database; no cut-off is given here.
# Legend:
# [1] = molecular target: Focal adhesion kinase 1 (Homo sapiens) (UniProt Q05397); test: Inhibition of PTK2 in human Panc-1 cells assessed as inhibition of PTK2 phosphorylation at Y397 residue at 5XIC50 incubated for 24 hrs by western blot analysis; format: cell-based
# Focal adhesion kinase 1 (Homo sapiens), sequence (Q05397 2-1052 limits assumed): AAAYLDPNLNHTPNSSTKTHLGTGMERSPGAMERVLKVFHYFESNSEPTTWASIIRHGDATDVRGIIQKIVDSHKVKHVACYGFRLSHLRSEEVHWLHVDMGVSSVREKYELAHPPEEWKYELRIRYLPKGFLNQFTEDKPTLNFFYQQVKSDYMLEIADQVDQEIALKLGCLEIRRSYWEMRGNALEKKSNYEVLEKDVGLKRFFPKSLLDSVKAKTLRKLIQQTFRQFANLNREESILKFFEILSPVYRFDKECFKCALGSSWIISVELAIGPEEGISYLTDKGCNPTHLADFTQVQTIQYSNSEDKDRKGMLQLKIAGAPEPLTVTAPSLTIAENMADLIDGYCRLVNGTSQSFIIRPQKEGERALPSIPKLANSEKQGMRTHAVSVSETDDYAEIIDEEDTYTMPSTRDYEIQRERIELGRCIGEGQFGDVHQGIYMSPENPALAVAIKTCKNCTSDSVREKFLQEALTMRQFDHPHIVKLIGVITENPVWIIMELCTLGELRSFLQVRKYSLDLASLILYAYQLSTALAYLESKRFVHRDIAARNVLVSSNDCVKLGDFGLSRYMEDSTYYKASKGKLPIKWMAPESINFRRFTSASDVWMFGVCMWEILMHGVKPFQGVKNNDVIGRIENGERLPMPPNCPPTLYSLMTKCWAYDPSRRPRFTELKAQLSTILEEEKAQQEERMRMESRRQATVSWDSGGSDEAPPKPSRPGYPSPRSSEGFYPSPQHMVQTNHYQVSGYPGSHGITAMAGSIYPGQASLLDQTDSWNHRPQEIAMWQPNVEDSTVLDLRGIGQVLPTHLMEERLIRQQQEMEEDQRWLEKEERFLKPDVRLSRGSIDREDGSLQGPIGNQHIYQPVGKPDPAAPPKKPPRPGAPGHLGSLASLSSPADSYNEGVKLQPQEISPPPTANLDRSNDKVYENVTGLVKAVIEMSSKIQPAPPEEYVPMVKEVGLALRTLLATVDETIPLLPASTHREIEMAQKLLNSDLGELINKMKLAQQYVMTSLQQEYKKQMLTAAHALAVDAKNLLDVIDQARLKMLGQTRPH
# [2] = molecular target: Focal adhesion kinase 1 (Homo sapiens) (UniProt Q05397); test: Inhibition of PTK2 in human CAPAN-1 cells assessed as inhibition of PTK2 phosphorylation at Y397 residue at 5XIC50 incubated for 24 hrs by western blot analysis; format: cell-based
# [3] = molecular target: Focal adhesion kinase 1 (Homo sapiens) (UniProt Q05397); test: Inhibition of PTK2 in human SUIT-2 cells assessed as inhibition of PTK2 phosphorylation at Y397 residue at 5XIC50 incubated for 24 hrs by western blot analysis; format: cell-based
# [4] = test system: PANC-1; test: Antiproliferative activity against human Panc-1 cells assessed as reduction in cell growth incubated for 72 hrs by SRB assay; format: functional, cell-based; settings: PANC-1, 72 h
# Procedure, shortened: (§1)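 Cells were seeded in triplicate at 3×10³/well (Panc-1, Panc-1R, PDAC-3) or 5×10³/well (Capan-1) and preincubated 24 h at 37 °C. Fixation was cold TCA, staining 0.4% SRB, solubilisation Tris pH 8.8, read at 490/540 nm. Growth was taken versus vehicle, day-0 corrected, and IC50 fitted nonlinearly; three independent experiments, mean ± SEM.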
# [5] = test system: CAPAN-1; test: Antiproliferative activity against human Capan-1 cells assessed as reduction in cell growth incubated for 72 hrs by SRB assay; format: functional, cell-based; settings: CAPAN-1, 72 h; procedure, shortened: as §1
# [6] = Antiproliferative activity against human SUIT-2 cells assessed as reduction in cell growth incubated for 72 hrs by SRB assay; format: functional, cell-based; settings: SUIT-2, 72 h
# Procedure, shortened: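 SUIT-2 cells seeded at 3 × 10³/well in triplicate and left 24 h at 37 °C. Cells were fixed with cold TCA, stained with 0.4% SRB in 1% acetic acid and dissolved in Tris pH 8.8. A490/A540 was read vs vehicle, corrected for day-0 OD. IC50 came from nonlinear curve fit; mean of three experiments.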
# [7] = Antiproliferative activity against human PDAC-3 cells assessed as inhibition of cell growth incubated for 72 hrs by SRB assay; format: functional, cell-based; settings: PDAC-3, 72 h; procedure, shortened: as §1
# [8] = Antiproliferative activity against gemicitabine-resistant human Panc-1R cells incubated for 72 hrs by SRB assay; format: functional, cell-based; settings: PANC-1, 72 h; procedure, shortened: as §1
SMILES,inhibition [1],inhibition [2],inhibition [3],IC50 [4] [µM],IC50 [5] [µM],IC50 [6] [µM],IC50 [7] [µM],IC50 [8] [µM]
c1ccc2c(-c3nn4cc(-c5ccsc5)nc4s3)c[nH]c2c1,Active,Active,Active,–,–,–,–,–
COc1ccc(OC)c(-c2nc3sc(-c4c[nH]c5ccccc45)nn3c2C=O)c1,–,–,–,> 16,> 16,13,–,–
O=Cc1c(-c2ccc(F)cc2)nc2sc(-c3c[nH]c4ccccc34)nn12,–,–,–,10.5,8.83,7.93,–,–
COc1ccc(OC)c(-c2nc3sc(-c4c[nH]c5ccc(Br)cc45)nn3c2C=O)c1,–,–,–,10.6,8.24,8.7,–,–
COc1ccc(OC)c(-c2nc3sc(-c4cn(C)c5ccccc45)nn3c2C=O)c1,–,–,–,> 16,5.73,12.5,–,–
O=c1[nH]cc(F)c(=O)[nH]1 [FLUOROURACIL],–,–,–,4.3,0.47,0.91,0.56,4.5
COc1cccc(-c2nc3sc(-c4c[nH]c5ccccc45)nn3c2C=O)c1,–,–,–,> 16,> 16,11.5,–,–
Cn1cc(-c2nn3cc(-c4ccsc4)nc3s2)c2ccccc21,Active,Active,Active,–,–,–,–,–
Nc1ccn([C@@H]2O[C@H](CO)[C@@H](O)C2(F)F)c(=O)n1 [GEMCITABINE],–,–,–,0.15,0.02,0.01,0.03,> 10
O=Cc1c(-c2ccccc2)nc2sc(-c3c[nH]c4ccccc34)nn12,–,–,–,12.4,10.5,9.56,–,–
